Results taken from ChEMBL document CHEMBL1134335, “Structure-activity relationships of pyridoxal phosphate derivatives as potent and selective antagonists of P2X1 receptors” (J Med Chem, 2001).
Activity calls are given as the source filed them. No cut-off for these calls is given here.

How the values were obtained:
[1] = molecular target: T1, P2X purinoceptor 1 (Rattus norvegicus) (UniProt P47824); test: Inhibition of inward ion current elicited by ATP at P2X1 receptor expressed in Xenopus oocytes; IA means inactive; format: functional, cell-based; details: Oocyte
T1 sequence (whole entry): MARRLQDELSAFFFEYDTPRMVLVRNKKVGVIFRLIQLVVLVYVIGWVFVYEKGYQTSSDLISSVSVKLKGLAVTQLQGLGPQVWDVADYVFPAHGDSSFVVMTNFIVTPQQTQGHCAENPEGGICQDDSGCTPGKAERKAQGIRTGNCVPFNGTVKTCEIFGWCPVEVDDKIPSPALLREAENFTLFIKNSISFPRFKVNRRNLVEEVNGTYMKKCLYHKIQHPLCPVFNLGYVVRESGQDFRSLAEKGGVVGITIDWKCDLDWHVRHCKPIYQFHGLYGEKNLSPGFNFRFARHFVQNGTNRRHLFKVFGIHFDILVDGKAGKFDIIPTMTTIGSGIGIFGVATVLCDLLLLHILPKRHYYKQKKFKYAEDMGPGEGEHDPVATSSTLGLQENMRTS

[2] = molecular target: T2, P2X purinoceptor 7 (Homo sapiens) (UniProt Q99572); test: Percentage inhibition of ATP-induced K+ efflux (cation free) in adherent HEK293 cells expressing human P2X7 receptor; format: functional, cell-based; details: concentration not given here
T2 sequence (whole entry): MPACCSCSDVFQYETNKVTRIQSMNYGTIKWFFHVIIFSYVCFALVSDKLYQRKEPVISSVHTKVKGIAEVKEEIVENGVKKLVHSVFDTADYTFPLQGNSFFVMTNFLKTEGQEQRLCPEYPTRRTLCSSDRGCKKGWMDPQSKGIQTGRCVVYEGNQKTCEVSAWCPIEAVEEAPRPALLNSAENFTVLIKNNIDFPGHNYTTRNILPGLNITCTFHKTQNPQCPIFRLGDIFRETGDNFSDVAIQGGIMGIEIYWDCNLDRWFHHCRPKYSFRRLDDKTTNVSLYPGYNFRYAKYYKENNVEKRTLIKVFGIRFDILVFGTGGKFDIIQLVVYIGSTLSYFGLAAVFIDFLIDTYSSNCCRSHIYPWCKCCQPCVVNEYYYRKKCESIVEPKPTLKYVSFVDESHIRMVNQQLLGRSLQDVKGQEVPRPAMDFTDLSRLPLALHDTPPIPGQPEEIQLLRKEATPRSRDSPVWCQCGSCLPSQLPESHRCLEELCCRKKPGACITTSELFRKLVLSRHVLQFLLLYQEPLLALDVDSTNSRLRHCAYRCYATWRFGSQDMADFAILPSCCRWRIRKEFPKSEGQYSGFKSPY
Procedure, shortened: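 Adherent HEK293 cells stably expressing human P2X7, in divalent cation-free saline (no added MgCl₂ or CaCl₂; pH 7.5). Pretreated with 30 µM compound, then 3 mM ATP for 10 min at 37 °C. Residual cell K⁺ was extracted in 10% HNO₃ for 2 h and measured by atomic absorbance against untreated cells. n=3, each in duplicate.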

[3] = molecular target: T2, P2X purinoceptor 7 (Homo sapiens); test: Percent inhibition of ATP-induced K+ efflux (ethidium influx) in suspended HEK293 cells expressing human P2X7 receptor; format: functional, cell-based; details: concentration not given here
Procedure, shortened: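 Trypsinised HEK293 cells stably expressing human P2X7 were suspended in divalent cation-free saline in a stirred cuvette at 37 °C with 20 µM ethidium bromide. Cells were treated with 30 µM compound, then 300 µM ATP.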

[4] = molecular target: T3, P2X purinoceptor 1 (Rattus norvegicus, UniProt P47824); test: Inhibition of inward ion current elicited by ATP at P2X1 receptor expressed in Xenopus oocytes; format: functional, cell-based, Oocyte
T3 sequence (P47824 whole entry): T1 sequence (whole entry)

[5] = molecular target: T4, P2X purinoceptor 2 (Rattus norvegicus, UniProt P49653); test: Inhibition of inward ion current elicited by ATP at P2X2 receptor expressed in Xenopus oocytes; format: functional, cell-based, Oocyte
T4 sequence (P49653 whole entry): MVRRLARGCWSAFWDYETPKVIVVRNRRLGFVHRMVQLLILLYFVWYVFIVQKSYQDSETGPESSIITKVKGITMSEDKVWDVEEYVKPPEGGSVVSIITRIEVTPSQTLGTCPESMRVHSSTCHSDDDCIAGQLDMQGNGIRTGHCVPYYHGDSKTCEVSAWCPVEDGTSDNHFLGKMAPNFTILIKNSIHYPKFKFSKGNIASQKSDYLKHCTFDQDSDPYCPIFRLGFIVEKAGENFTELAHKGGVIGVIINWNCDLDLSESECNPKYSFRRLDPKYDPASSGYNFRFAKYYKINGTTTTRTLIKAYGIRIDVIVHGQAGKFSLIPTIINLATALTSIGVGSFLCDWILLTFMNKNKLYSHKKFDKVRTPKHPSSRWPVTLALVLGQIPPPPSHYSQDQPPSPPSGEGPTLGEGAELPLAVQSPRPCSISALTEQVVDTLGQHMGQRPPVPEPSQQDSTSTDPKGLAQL

[6] = molecular target: T2, P2X purinoceptor 7 (Homo sapiens); test: Inhibition of ATP-induced K+ efflux (with cations) in adherent HEK293 cells expressing human P2X7 receptor; format: functional, cell-based; details: concentration not given here
Procedure, shortened: (§1)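 Adherent HEK293 cells stably expressing human P2X7, grown to 90% confluence, in saline with 1 mM MgCl₂ and 1.5 mM CaCl₂ (pH 7.5). Pretreated with 30 µM compound, then 3 mM ATP for 10 min at 37 °C. Cell K⁺ was extracted in 10% HNO₃ for 2 h and read by atomic absorbance relative to untreated cells. n=3, each in duplicate.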

[7] = molecular target: T5, P2Y purinoceptor 1 (Meleagris gallopavo, UniProt P49652); test: Inhibition of 10 nM 2-MeS-ADP-stimulated phospholipase C in turkey erythrocyte membranes using [3H]inositol; format: functional, cell membranes
T5 sequence (P49652 whole entry): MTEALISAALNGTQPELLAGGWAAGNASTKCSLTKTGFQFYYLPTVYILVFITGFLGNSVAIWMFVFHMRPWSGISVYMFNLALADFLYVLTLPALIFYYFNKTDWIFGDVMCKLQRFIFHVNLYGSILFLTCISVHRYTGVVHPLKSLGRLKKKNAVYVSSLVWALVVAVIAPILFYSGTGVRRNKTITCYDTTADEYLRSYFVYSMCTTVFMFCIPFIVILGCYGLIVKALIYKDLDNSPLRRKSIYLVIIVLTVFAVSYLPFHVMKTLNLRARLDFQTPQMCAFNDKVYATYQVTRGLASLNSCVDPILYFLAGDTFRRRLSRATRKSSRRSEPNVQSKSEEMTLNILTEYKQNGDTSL
Procedure, shortened: (§2)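 Turkey erythrocytes labelled 18-24 h at 37 °C with 2-[³H]myo-inositol in inositol-free DMEM, then lysed hypotonically (5 mM sodium phosphate pH 7.4, 5 mM MgCl₂, 1 mM EGTA) to make ghosts. Ghosts were incubated 5 min at 30 °C in pH 7.0 Hepes/KCl buffer with 1 µM GTPγS and 10 nM 2-MeSADP. Total [³H]inositol phosphates were measured by anion-exchange chromatography; 3-8 independent determinations.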

[8] = molecular target: T2, P2X purinoceptor 7 (Homo sapiens); test: Percent inhibition of ATP-induced K+ efflux (with cations) in adherent HEK293 cells expressing human P2X7 receptor; format: functional, cell-based; details: concentration not given here; procedure, shortened: as §1
[9] = molecular target: T6, P2X purinoceptor 3 (Rattus norvegicus) (UniProt P49654); test: Inhibition of inward ion current elicited by ATP at recombinant P2X3 receptor expressed in Xenopus oocytes at 10 uM; format: functional, cell-based; details: Oocyte
T6 sequence (whole entry): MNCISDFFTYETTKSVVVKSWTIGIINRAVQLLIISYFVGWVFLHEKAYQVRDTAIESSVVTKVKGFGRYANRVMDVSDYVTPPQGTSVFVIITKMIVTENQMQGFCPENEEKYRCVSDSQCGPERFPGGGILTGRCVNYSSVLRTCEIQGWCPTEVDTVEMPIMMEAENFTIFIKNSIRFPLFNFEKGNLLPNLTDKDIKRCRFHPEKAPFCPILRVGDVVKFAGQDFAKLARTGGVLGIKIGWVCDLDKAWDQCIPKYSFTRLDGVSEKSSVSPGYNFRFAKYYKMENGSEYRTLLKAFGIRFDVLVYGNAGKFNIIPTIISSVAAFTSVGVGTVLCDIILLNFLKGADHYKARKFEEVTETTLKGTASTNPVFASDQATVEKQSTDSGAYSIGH

[10] = molecular target: T1, P2X purinoceptor 1 (Rattus norvegicus); test: Inhibition of inward ion current elicited by ATP at P2X1 receptor expressed in Xenopus oocytes at 10 uM; format: functional, cell-based; details: Oocyte
[11] = molecular target: T7, P2X purinoceptor 3 (Rattus norvegicus, UniProt P49654); test: Inhibition of inward ion current elicited by ATP was determined at recombinant P2X3 receptor expressed in Xenopus oocytes; format: functional, cell-based, Oocyte
T7 sequence (P49654 whole entry): T6 sequence (whole entry)

[12] = molecular target: T5, P2Y purinoceptor 1; test: Inhibition of 10 nM 2-MeS-ADP-stimulated phospholipase C in turkey erythrocyte membrane; format: functional, cell membranes; procedure, shortened: as §2

Compound	inhibition [2] [%]	inhibition [3] [%]	IC50 [4] [nM]	IC50 [5] [nM]	IC50 [7] [nM]	inhibition [8] [%]	IC50 [11] [nM]	other results
CC(=O)Oc1c(C)nc(/N=N/c2cc(S(=O)(=O)O)ccc2S(=O)(=O)O)c2c1COP(=O)(O)OC2								IA [1]: inactive
CNc1ncnc2c1ncn2[C@H]1C[C@H](OP(=O)(O)O)[C@@H](COP(=O)(O)O)O1	24	100				37		
Cc1nc(/N=N/c2ccccc2)c(COP(=O)(O)O)c(C=O)c1O			42	1200			480	IC50 [12]: 54000 nM
Cc1nc(/N=N/c2ccc(C(=O)O)cc2)c2c(c1O)COP(=O)(O)OC2								inhibition [10]: 39%
Cc1nc(/N=N/c2cc(CP(=O)(O)O)cc(CP(=O)(O)O)c2)c(CP(=O)(O)O)c(C=O)c1O	-5	84	11	280	14500	0	25	

The next lines start with results.

inhibition [2] [%]	inhibition [3] [%]	IC50 [4] [nM]	IC50 [5] [nM]	IC50 [7] [nM]	inhibition [8] [%]	IC50 [11] [nM]	Compound	other results
67	100	43	398	21400			Cc1nc(/N=N/c2cc(S(=O)(=O)O)ccc2S(=O)(=O)O)c(COP(=O)(O)O)c(C=O)c1O [ISOPPADS]	inhibition [6]: 81%
-8	40				-5		Cc1nc(/N=N/c2cc(S(=O)(=O)O)ccc2Cl)c(CP(=O)(O)O)c(C=O)c1O	
-5	12			100000	-1		Cc1nc(/N=N/c2cc(S(=O)(=O)O)ccc2Cl)c(COP(=O)(O)O)c(COP(=O)(O)O)c1O	inhibition [9]: 30%; inhibition [10]: 78%
-7	15			100000	-1		Cc1nc(/N=N/c2cc(S(=O)(=O)O)ccc2S(=O)(=O)O)c(COP(=O)(O)O)c(COP(=O)(O)O)c1O	inhibition [10]: 27%
		20	2400	100000		145	Cc1nc(/N=N/c2ccc(C(=O)O)cc2)c(CCP(=O)(O)O)c(C=O)c1O	
		8.1	150			128	Cc1nc(/N=N/c2ccc(C(=O)O)cc2)c(CP(=O)(O)O)c(C=O)c1O	
